What all share (type): binding
Assay [1] deals with T1, P450cam (cytochrome P450cam), WT (Pseudomonas putida, UniProt P00183, C335A).
T1 sequence (P00183 2-415 C335A): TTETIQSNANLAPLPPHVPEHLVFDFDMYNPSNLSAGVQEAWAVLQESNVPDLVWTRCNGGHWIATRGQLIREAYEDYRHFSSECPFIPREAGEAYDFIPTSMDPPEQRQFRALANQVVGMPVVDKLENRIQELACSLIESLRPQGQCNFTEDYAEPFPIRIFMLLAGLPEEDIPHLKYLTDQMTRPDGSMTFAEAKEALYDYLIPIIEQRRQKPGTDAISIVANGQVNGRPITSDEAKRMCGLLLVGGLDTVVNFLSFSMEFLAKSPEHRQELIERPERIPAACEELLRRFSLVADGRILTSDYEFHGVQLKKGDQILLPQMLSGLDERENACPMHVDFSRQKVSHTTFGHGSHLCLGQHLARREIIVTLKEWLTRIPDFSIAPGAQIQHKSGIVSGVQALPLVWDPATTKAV
The assay can be described thus: constant-volume visible difference spectrophotometric titration. In a few lines: (§1)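 Substrate-bound protein solution was exchanged into substrate-free solution at the same protein concentration, and visible difference spectra were recorded. KD was obtained by fitting to a single-site binding model. This method applied to the camphor-analogue test compounds.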

Assay [2] addresses T2, P450cam (cytochrome P450cam), WT (Pseudomonas putida, UniProt P00183, C335A/Y97F).
T2 sequence (P00183 2-415 Y97F/C335A): T1 sequence (P00183 2-415 C335A)
Described as above. In a few lines:
as §1

The target of assay [3] is T1, P450cam (cytochrome P450cam), WT. The assay can be described thus: visible spectrophotometric titration.
For assay [4], the target named is T2, P450cam (cytochrome P450cam), WT. The assay can be described thus: visible spectrophotometric titration.

Turning to `CC1(C)C2CCC1(C)C(O)C2` (racemic) [isoborneol], the dissociation constant (Kd) is 10.9 ± 3.4 µM in assay [1] and 1.2 ± 0.3 µM in assay [2].
`CC12CCC(CC1)C2(C)C` [camphane]: the values for the dissociation constant (Kd) in assay [1] and in assay [2] were 18.7 ± 2.5 µM and 10.7 ± 3.3 µM, respectively.
Regarding `CC1(C)[C@@H]2CC[C@@]1(C)C(=O)C2` [d-camphor], the Kd amounted to 1.8 ± 0.8 µM in assay [3] and 3.5 ± 0.6 µM in assay [4].

In general, Kd refers to the constant that tells how readily two partners part at equilibrium. Lower therefore signals tighter binding.
